Measured values from ChEMBL document CHEMBL5321217, “Identification of pyrrolo[3',4':3,4]cyclohepta[1,2-d][1,2]oxazoles as promising new candidates for the treatment of lymphomas” (Eur J Med Chem, 2023).
The source made the active and inactive calls. No cut-off for these calls is given here.

Experiments:
SK-MEL-2 = experiment: Antiproliferative activity against human SK-MEL-2 cells assessed as growth inhibition incubated for 72 hrs by MTT assay; assay type: functional
HCT-116 = experiment: Antiproliferative activity against human HCT-116 cells assessed as growth inhibition incubated for 72 hrs by MTT assay; assay type: functional
A549 = experiment: Induction of apoptosis in human A549 cells assessed as increase in apoptotic cells incubated for 48 hrs by annexin V-FITC and PI staining based flow cytometric analysis; assay type: functional, cell-based; conditions: dose 1-5 µM
Summary of the method: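 Cells exposed to several concentrations for 48 h, then stained with annexin V-FITC and PI and read by flow cytometry (FL1/FL3). Apoptotic cells = annexin V-positive plus annexin V/PI double-positive. Mean of three independent experiments.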

VL51 = experiment: Induction of mitochondrial membrane potential depolarization in human VL51 cells at 0.5 to 1 uM measured after 24 hrs by JC-1 fluorescent dye based flow cytometry analysis; assay type: functional, cell-based; conditions: dose 0.5-1 µM
Summary of the method: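 VL51 cells treated 24 h at 0.5 and 1.0 μM, labelled with JC-1, analysed by flow cytometry in FL1 and FL2 channels.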

IGROV-1 = experiment: Antiproliferative activity against human IGROV-1 cells assessed as growth inhibition incubated for 72 hrs by MTT assay; assay type: functional
OVCAR-4 = experiment: Antiproliferative activity against human OVCAR-4 cells assessed as growth inhibition incubated for 72 hrs by MTT assay; assay type: functional
TK-10 = experiment: Antiproliferative activity against human TK-10 cells assessed as growth inhibition incubated for 72 hrs by MTT assay; assay type: functional
SK-MEL-28 = experiment: Antiproliferative activity against human SK-MEL-28 cells assessed as growth inhibition incubated for 72 hrs by MTT assay; assay type: functional
UACC-257 = experiment: Antiproliferative activity against human UACC-257 cells assessed as growth inhibition incubated for 72 hrs by assay; assay type: functional

COc1ccc(Cn2cc3c(c2-c2cc(OC)c(OC)c(OC)c2)CCCc2cnoc2-3)cc1
GI50 (SK-MEL-2): 1610 nM | GI50 (HCT-116): 390 nM | Activity (A549): Dose-Dependent Effect | Activity (VL51): Active | GI50 (IGROV-1): 560 nM | GI50 (OVCAR-4): 4970 nM

COc1ccc(Cn2cc3c(c2-c2cc(OC)c(OC)c(OC)c2)CCCc2cnoc2-3)cc1N
GI50 (TK-10): 96600 nM | GI50 (HCT-116): 400 nM | Activity (A549): Dose-Dependent Effect | Activity (VL51): Active | GI50 (IGROV-1): 1560 nM | GI50 (SK-MEL-28): 2930 nM | GI50 (UACC-257): 580 nM
